Assay results as given in ChEMBL document CHEMBL2424620, “β2-Adrenoceptor agonists in the regulation of mitochondrial biogenesis” (Bioorg Med Chem Lett, 2013).
pKd: −log10 of the molar value. Activity calls are given as the source filed them. The calls are words filed in the database; no cut-off is given here.

Legend:
RPT [1] = test: Induction of Mitochondrial biogenesis in rabbit RPT cells at 10 to 3000 nM after 24 hrs by FCCP-OCR assay relative to control; type: functional, cell-based; conditions: Oryctolagus cuniculus
In short: (§1)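 Primary cultures of rabbit renal proximal tubule cells, grown under improved conditions favouring aerobic respiration, were exposed to compound (10–3,000 nM) for 24 h. FCCP-uncoupled oxygen consumption rate was then read on a Seahorse XF-96. Plates included vehicle (DMSO <0.5%), SRT1720 10 μM positive control and blanks. Results are expressed as a ratio or percent fold change versus DMSO, mean ± s.e.m., N=4. A ratio >1.15 was classed as MB.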

RPT [2] = test: Induction of Mitochondrial biogenesis in rabbit RPT cells after 24 hrs by FCCP-OCR assay relative to control; type: functional, cell-based; conditions: Oryctolagus cuniculus; in short: as §1
[3] = target: Beta-2 adrenergic receptor (Homo sapiens, UniProt P07550); test: Binding affinity to beta-2 adrenergic receptor (unknown origin) at 1 to 10000 nM
Chain of Beta-2 adrenergic receptor (P07550 whole entry): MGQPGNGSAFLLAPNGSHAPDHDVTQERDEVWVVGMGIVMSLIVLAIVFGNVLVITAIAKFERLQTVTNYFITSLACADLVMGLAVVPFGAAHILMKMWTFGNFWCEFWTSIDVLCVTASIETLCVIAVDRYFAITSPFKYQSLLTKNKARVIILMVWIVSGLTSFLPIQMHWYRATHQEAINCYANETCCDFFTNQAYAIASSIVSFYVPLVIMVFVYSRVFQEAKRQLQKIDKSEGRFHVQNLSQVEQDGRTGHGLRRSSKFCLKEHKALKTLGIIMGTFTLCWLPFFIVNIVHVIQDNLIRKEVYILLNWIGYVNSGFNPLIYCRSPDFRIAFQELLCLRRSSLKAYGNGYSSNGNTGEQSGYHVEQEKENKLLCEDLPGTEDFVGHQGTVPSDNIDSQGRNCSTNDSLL

| SMILES | Activity (RPT [1]) | Activity (RPT [2]) | pKd [3] |
| --- | --- | --- | --- |
| CC(C)(C)NCC(O)c1cc(Cl)c(N)c(Cl)c1 (stereo unspecified) | inactive |  |  |
| CC(C)(C)NCC(O)c1cc(O)cc(O)c1 (stereo unspecified) |  | Active |  |
| CC(C)NCC(O)c1ccc(O)c(O)c1 (stereo unspecified) | inactive |  |  |
| CC(Cc1ccc(O)cc1)NCC(O)c1cc(O)cc(O)c1 (stereo unspecified) | Active |  |  |
| CNCCC(Oc1ccccc1OC)c1ccccc1 (stereo unspecified) | Active |  |  |
| CNCC[C@@H](Oc1ccccc1C)c1ccccc1 | Active |  |  |
| C[C@@H](NCCc1ccc(O)cc1)[C@@H](O)c1ccc(O)cc1 (relative stereo) [rel-RITODRINE] |  | Active | 9.30 |
| CCC(NC1CCCC1)C(O)c1ccc(O)c(O)c1 (stereo unspecified) [CYCLOPENTYLBUTANEPHARINE] |  | Active | 8.00 |
| CCC(NC(C)C)C(O)c1ccc(O)c(O)c1 (stereo unspecified) [ISOETHARINE] | inactive |  | 6.00 |
| CC(C)NCC(O)c1cc(O)cc(O)c1 (stereo unspecified) [METAPROTERENOL] |  | Active | 6.30 |
| CCC(NC(C)C)C(O)c1ccc(O)c2[nH]c(=O)ccc12 (stereo unspecified) [PROCATEROL] | Active |  | 7.10 |
